From ChEMBL document CHEMBL1817629, “Design, synthesis, bioconversion, and pharmacokinetics evaluation of new ester prodrugs of olmesartan” (Eur J Med Chem, 2011)

What was measured:
[1] = Metabolic stability in rat plasma assessed as compound remaining at 50 ug/mL after 30 mins by LC-MS/MS analysis; type: ADME, cell-free; conditions: read-out: Stability
Procedure, shortened: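 Prodrug at 50 μg/mL in rat plasma, incubated 30 min at 37 °C; samples analyzed immediately by LC-MS/MS, reported as percent of compound remaining.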

[2] = Stability of the compound in rat liver microsomes assessed as half life at 1 uM by LC/MS/MS analysis; type: ADME, Microsome
Procedure, shortened: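 Rat liver microsomes (0.5 mg/mL total protein) with 1.2 mM NADPH in 100 mM phosphate buffer pH 7.4; prodrug added from acetonitrile stock (100 μM) to final 1 μM. Kept at 37 °C, sampled 0, 15, 30, 60, 120 min. Stopped with two volumes cold acetonitrile plus internal standard, centrifuged, supernatant by LC-MS/MS. Mean of duplicate experiments.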

[3] = Stability of the compound in simulated gastric juice assessed as half life at 1 uM by LC/MS/MS analysis; type: physicochemical
Procedure, shortened: (§1)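 Prodrug added from acetonitrile stock (100 μM) to rat plasma or simulated gastric juice at final 1 μM. Held at 37 °C, sampled 0, 15, 30, 60, 120 min. Quenched with two volumes cold acetonitrile containing internal standard, centrifuged, supernatant analyzed by LC-MS/MS. Half-life as mean of duplicate experiments.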

[4] = Stability of the compound in rat plasma assessed as half life at 1 uM by LC/MS/MS analysis; type: ADME, cell-free; procedure, shortened: as §1

remaining at 0.5 h, 50 ug/mL [1]	half-life at 1 µM [2]	half-life at 1 µM [3]	half-life at 1 µM [4]	SMILES
85.8%				CCCc1nc(C(C)(C)O)c(C(=O)OC(C)OC(=O)c2ccccc2)n1Cc1ccc(-c2ccccc2-c2nnn[nH]2)cc1 (stereo not drawn)
	2.7 min	928 min	9.68 min	CCCc1nc(C(C)(C)O)c(C(=O)OC(C)OC(=O)C2CCCCC2)n1Cc1ccc(-c2ccccc2-c2nnn[nH]2)cc1 (stereo not drawn)
	4.95 min	> 1000 min	0.956 min	CCCc1nc(C(C)(C)O)c(C(=O)OCc2oc(=O)oc2C)n1Cc1ccc(-c2ccccc2-c2nnn[nH]2)cc1 [OLMESARTAN MEDOXOMIL]

Further lines, the molecule ahead of its results:

SMILES	remaining at 0.5 h, 50 ug/mL [1]	half-life at 1 µM [2]	half-life at 1 µM [3]	half-life at 1 µM [4]
CCCc1nc(C(C)(C)O)c(C(=O)OCOC(=O)C23CC4CC(CC(C4)C2)C3)n1Cc1ccc(-c2ccccc2-c2nnn[nH]2)cc1	79.8%	2.28 min	312 min	10 min
CCCc1nc(C(C)(C)O)c(C(=O)OCc2c[nH]c(=O)[nH]c2=O)n1Cc1ccc(-c2ccccc2-c2nnn[nH]2)cc1	96.3%			
CCCCCCCCOC(=O)c1c(C(C)(C)O)nc(CCC)n1Cc1ccc(-c2ccccc2-c2nnn[nH]2)cc1	90.2%			
